Bioassay records as filed in PubChem BioAssay.
In the library only some 2.1% were active in any assay of this set; here they are far more common.
A3A deaminase: inhibitors of human APOBEC3A DNA deaminase; P31941; inhibition, % at 20 µM; recombinant A3A, FAM/TAMRA ssDNA deamination fluorescence; 0.41% of 330,000 active;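 active = at least 40% inhibition at 20 µM here, with at most 30% in a related deaminase screen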
Target sequence (P31941 whole entry, looked up): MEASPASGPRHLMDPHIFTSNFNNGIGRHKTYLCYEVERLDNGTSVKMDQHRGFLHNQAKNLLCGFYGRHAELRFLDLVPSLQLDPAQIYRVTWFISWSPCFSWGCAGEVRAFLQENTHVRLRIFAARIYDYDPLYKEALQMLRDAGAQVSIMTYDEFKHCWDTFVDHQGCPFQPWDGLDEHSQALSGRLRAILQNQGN
APOBEC3G inh: blocks human APOBEC3G single-stranded DNA deamination. Q9HC16. recombinant A3G, ssDNA deamination FAM/TAMRA fluorescence. AID 493012. inhibition, % at 20 µM. 0.28% of 330,000 active;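 active = inhibition of at least 40% at 20 µM, with no more than 30% in the related APOBEC3A deaminase screen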
Target sequence (Q9HC16 whole entry, looked up): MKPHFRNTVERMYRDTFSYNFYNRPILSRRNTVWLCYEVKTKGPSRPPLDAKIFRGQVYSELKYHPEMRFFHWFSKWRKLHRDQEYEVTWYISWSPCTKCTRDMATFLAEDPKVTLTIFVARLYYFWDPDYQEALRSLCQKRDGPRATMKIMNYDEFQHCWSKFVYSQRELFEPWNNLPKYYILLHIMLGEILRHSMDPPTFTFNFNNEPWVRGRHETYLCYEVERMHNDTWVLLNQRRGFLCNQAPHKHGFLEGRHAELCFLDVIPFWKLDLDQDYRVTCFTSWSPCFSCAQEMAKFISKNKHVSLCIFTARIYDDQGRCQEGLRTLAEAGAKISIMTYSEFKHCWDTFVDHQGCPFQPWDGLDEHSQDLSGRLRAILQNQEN
ASAP1 GAP inh: blocks human ASAP1-stimulated Arf1 GTP hydrolysis | Q9ULH1 | GDP FP detection | inhibition, % at 16.5 µM | 0.19% of 360,000 active; in the data active = inhibition above about 25%
Mot1-301 SUMO: SUMOylation pathway inhibition by Mot1-301 growth rescue; S. cerevisiae Mot1-301 growth rescue, ATP luminescence, 38.5C; percent above DMSO median, 100 means doubled; growth rescue, % at 18.8 µM; 1% of 320,000 active; AID 2716;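 active = every valid replicate shows activation above 250% relative to neutral control wells; inactive = the rest, any valid replicate at or below 250%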
C2C12 statin: protects C2C12 myotubes from simvastatin toxicity; ATP luminescence, 48 h; scaled: DMSO 0, geranylgeraniol control 100; rescue of ATP level, % at 7.49 µM; 0.78% of 330,000 active; AID 602340;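 active = mean ATP rescue above about 67%, or every replicate alone reaching that limit, limit read from the data, passing the limit was not always enough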;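 also: myotubes were challenged with 10 µM simvastatin during compound exposure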
ARFGAP1 inh: rat ARFGAP1 inhibition | Q62848 | Arfgap1-stimulated ARF1 GTP hydrolysis, GDP FP detection | inhibition, % at 16.5 µM | 0.26% of 360,000 active | AID 651572;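 active = inhibition above a per-plate limit, mean inhibition of low control wells plus 3 SD, cut at about 25% in these data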
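System: truncated rat Arfgap1 GAP domain / Medium: HEPES-based buffer, pH 7.5 / Also added: N-terminally truncated human ARF1-GTP substrate / Incubation: enzyme reaction 120 min at 25 °C after 20 min preincubation / Measured by: FP of antibody-bound GDP Alexa 633 tracer, ex 620/em 688 nm / Replicates: singlicate, each compound tested once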
Hits are given with their value; i = inactive; nt = not tested or not shown.

SMILES	A3A deaminase	APOBEC3G inh	ASAP1 GAP inh	Mot1-301 SUMO	C2C12 statin	ARFGAP1 inh
C[C@H](CO)N1C[C@H](C)[C@@H](CN(C)Cc2ccc(-c3ccccc3)cc2)Oc2ccc(NC(=O)Cn3cnnn3)cc2CC1=O	nt	nt	nt	nt	89	nt
Cc1ccc(NC(=O)CN2C(=O)N/C(=C/c3cc(C)n(-c4ccc(C(=O)O)cc4)c3C)C2=O)cc1	nt	nt	i	nt	nt	i
Cc1ccc(N2C(=O)[C@@H]3[C@H](C2=O)C2c4ccccc4C=CN2[C@@H]3C(=O)c2ccco2)cc1 (stereo not given in full)	nt	nt	26	nt	i	i
O=C(NC(=S)Nc1nc(-c2ccc(Br)cc2)cs1)c1cccnc1	i	i	i	i	253.6	i
O=C(c1ccccc1F)N1C[C@@H]2[C@H](c3ccccc31)[C@H](CO)N2C(=O)c1ccc(F)cc1	nt	nt	nt	nt	i	nt
O=C(c1ccc(F)cc1)N1CCC(N2CCCCCC2)CC1	i	i	i	i	144.6	i
CC1CCCN(C(=O)c2sc3cc([N+](=O)[O-])ccc3c2Cl)C1 (stereo not given)	i	i	i	i	66	i
CCSCCOC(=O)C1=C(C)NC(=O)NC1c1cc(OC)ccc1OC (stereo not given)	i	i	i	i	99	i
O=C(CN1CCCC1)OCCCC1CCCCC1	i	i	i	i	nt	i
C[C@H](CO)NC(=O)[C@@H]1C[C@H]1[C@@H](NP(=O)(c1ccccc1)c1ccccc1)c1ccccc1	i	i	i	i	116	i
CCOC(=O)c1oc2cccc(OC(C)=O)c2c1C	i	i	i	i	147	i
Cc1n[nH]c(C)c1S(=O)(=O)N1CCN(c2ccccn2)CC1	i	i	i	i	78	i
Cc1ccc(NS(=O)(=O)c2ccc(NS(=O)(=O)c3cccs3)cc2)cc1	i	i	i	302.5	i	i
COc1cccc(-c2cnc3c(c2)C(=O)N([C@@H](C)CO)C[C@H](C)[C@@H](CN(C)Cc2ccc(C(=O)O)cc2)O3)c1	nt	nt	nt	nt	i	nt
C[C@H](CO)N1C[C@H](C)[C@H](CN(C)S(C)(=O)=O)OCCCC[C@H](C)Oc2ccc(NC(=O)Cc3ccccc3)cc2C1=O	nt	nt	nt	nt	i	nt
COC(=O)c1cc(COC(=O)c2ccc(OC)c(S(=O)(=O)N3CCCC3)c2)oc1C	nt	nt	i	nt	90	i
O=C(C[C@H]1CC[C@@H]2[C@H](COC[C@H](O)CN2C(=O)c2ccccn2)O1)N1CCN(c2ccccc2)CC1	nt	nt	nt	nt	i	nt
c1ccc2c(c1)CNC1(CCCCC1)C2	i	i	i	i	107	i
CCOCC(=O)N1CCC(Cc2ccccc2)CC1	i	i	i	i	nt	i
O=C1c2ccccc2NC(c2cccc(F)c2)N1Cc1ccco1 (stereo not given)	i	i	i	i	114	i
COc1ccc(C(=O)COc2ccc3ccc(=O)oc3c2)c(OC)c1	i	i	i	i	i	i
N#Cc1cc2c(nc1SCC(=O)N1CCCCC1)CCCCC2	i	i	i	i	117	i
COc1cc(/C=N/O)cc(Cl)c1OC	i	i	i	328	i	i
C=CCNC(=O)c1ccccc1NS(=O)(=O)c1ccc(SC)cc1	i	i	i	i	i	i
O=C(COC(=O)c1ccccc1C(=O)c1ccccc1)NCc1ccc(F)cc1	i	i	i	337	i	i
SMILES	A3A deaminase	APOBEC3G inh	ASAP1 GAP inh	Mot1-301 SUMO	C2C12 statin	ARFGAP1 inh
OCCNc1nc(Nc2ccc(Br)cc2)nc2ccccc12	i	i	26	i	nt	i
S=C(NCc1ccc(Cl)cc1)Nc1ccccc1	i	i	i	i	129	i
CCOC(=O)c1cc2cc(CC(=O)c3ccc(OCC)cc3O)ccc2o1	i	i	i	i	97	i
COc1ccccc1NC(=O)N[C@@H]1CC[C@H](CCNC(=O)Cc2ccccn2)O[C@H]1CO	nt	nt	nt	nt	i	nt
Cc1ccc(NC(=O)c2ccccc2N(C)S(C)(=O)=O)cc1C	i	i	i	i	105.9	i
Cc1nn(-c2ccccc2)c(N)c1C(O)(CC(=O)C(F)(F)F)C(F)(F)F (stereo not given)	i	i	i	333	i	i
O=C(O)c1ccc(NC2=C(N3CCOCC3)C(=O)c3ccccc3C2=O)cc1	i	i	i	i	nt	i
CN(C)N1C(=O)CC(C)(c2ccc([N+](=O)[O-])cc2)C1=O (stereo not given)	i	i	i	i	114	i
CC(C)C#Cc1cnc2c(c1)C(=O)N([C@@H](C)CO)C[C@H](C)[C@H](CN(C)Cc1cncnc1)O2	nt	nt	nt	nt	i	nt
COc1ccc(C(=O)NCC(=O)OCC(=O)c2ccc(Cl)cc2)cc1OC	i	i	i	i	i	i
C[C@@H]1CN([C@H](C)CO)C(=O)CCCn2nncc2CO[C@@H]1CN(C)Cc1ccc(O)cc1	nt	nt	nt	nt	i	nt
Cc1cccc(C(=O)OCC(=O)NCc2ccc3c(c2)OCO3)c1C	i	i	i	i	i	i
COc1ccc(C#Cc2cnc3c(c2)C(=O)N([C@@H](C)CO)C[C@H](C)[C@@H](CN(C)C(=O)CN(C)C)O3)cc1	nt	nt	nt	nt	i	nt
Cc1cc2ncn(/N=C/c3ccc(-c4ccccc4)o3)c2cc1C	i	i	i	i	146.2	i
C[C@@H]1CN([C@H](C)CO)C(=O)c2cccc(NC(=O)Nc3ccc(F)cc3)c2O[C@H]1CN(C)Cc1ccccc1	nt	nt	nt	nt	72	nt
O=C(c1n[nH]c(=O)c2ccccc12)N1CCN(c2ccccc2Cl)CC1	i	i	i	i	i	i
COCC#Cc1ccc2c(c1)O[C@@H](CN(C)Cc1ccncc1)[C@@H](C)CN([C@@H](C)CO)S2(=O)=O	nt	nt	nt	nt	i	nt
COCCn1c(-c2ccccc2F)n[nH]c1=S	i	i	i	i	137	i
CCCc1cn(CC[C@@H]2CC[C@@H](NC(=O)Cc3cccnc3)[C@@H](CO)O2)nn1	nt	nt	nt	nt	i	nt
O=C(CCC(=O)N1CCN(S(=O)(=O)c2ccc(Cl)cc2)CC1)Nc1cccc(Br)c1	i	i	i	i	72	i
COc1ccc(N2COC3c4cccc5cccc(c45)C32)cc1 (stereo not given)	i	i	i	i	88	i
COc1ccc(OC)c(C(O)c2nc3ccccc3n2C(C)C)c1 (stereo not given)	i	i	i	304	i	i
